ChEMBL document CHEMBL3872202, “Synthesis and biofilm formation reduction of pyrazole-4-carboxamide derivatives in some Staphylococcus aureus strains” (Eur J Med Chem, 2016)

Key:
[1] = tested on: Staphylococcus aureus; assay: Inhibition of Staphylococcus aureus ATCC 6538 planktonic growth at 250 uM after 24 hrs by microbroth dilution method
[2] = tested on: Staphylococcus aureus; assay: Inhibition of Staphylococcus aureus ATCC 29213 planktonic growth at 250 uM after 24 hrs by microbroth dilution method
[3] = tested on: Staphylococcus aureus; assay: Antibiofilm activity against Staphylococcus aureus ATCC 6538 after 24 hrs by crystal-violet stain based assay; assay type: functional; details: ATCC 6538, 24 h
Procedure, shortened: (§1)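 Biofilm prevention: diluted bacterial suspension (OD about 0.040 at 570 nm) with sub-MIC concentrations from 300 to 0.3 added at time zero, 37 °C for 24 h in 24-well polystyrene plates. Wells washed three times with PBS, stained with 0.1% crystal violet for 30 min, and the stain redissolved in ethanol. OD read at 600 nm. Percent inhibition taken against untreated control wells. Triplicate, repeated at least twice.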

[4] = tested on: Staphylococcus aureus; assay: Antibiofilm activity against Staphylococcus aureus ATCC 29213 after 24 hrs by crystal-violet stain based assay; assay type: functional; details: ATCC 29213, 24 h; procedure, shortened: as §1
[5] = tested on: Staphylococcus aureus; assay: Inhibition of Staphylococcus aureus ATCC 25923 planktonic growth at 250 uM after 24 hrs by microbroth dilution method
[6] = tested on: Staphylococcus aureus; assay: Antibiofilm activity against Staphylococcus aureus ATCC 25923 after 24 hrs by crystal-violet stain based assay; assay type: functional; details: ATCC 25923, 24 h; procedure, shortened: as §1
[7] = Toxicity in Galleria mellonella assessed as effect on time to pupation at 1 mg/kg administered as single dose measured every 24 hrs for 72 hrs; assay type: organism-based; details: in vivo
Procedure, shortened: (§2)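 Uninfected larvae given a single 1 mg/kg injection in PBS with 3% DMSO, alongside untreated and vehicle-only groups, three replicates of four larvae each. Larvae kept in starvation and monitored for weight loss and time to pupation/chrysalis formation as sub-lethal endpoints. Groups compared statistically.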

[8] = Toxicity in Galleria mellonella assessed as effect on larval weight at 1 mg/kg administered as single dose measured every 24 hrs for 72 hrs; assay type: organism-based; details: in vivo; procedure, shortened: as §2
[9] = tested on: Staphylococcus aureus; assay: Antivirulence activity against Staphylococcus aureus ATCC 29213 infected in Galleria mellonella larvae assessed as increase in larvae survival at 1 mg/kg administered as single dose pretreated for 1 hr followed by bacterial infection measured every 24 hrs for 72 hrs relative to control; assay type: functional
Procedure, shortened: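 Galleria mellonella larvae given a single 1 mg/kg injection in PBS with 3% DMSO 1 h before inoculation with live S. aureus ATCC 29213, injected into alternate prolegs. Controls: untouched larvae, uninfected vehicle-injected larvae, uninfected compound-treated larvae, and vehicle-pretreated infected larvae. Larvae held at 37 °C, survival checked at 24, 48 and 72 h. Three replicates of four larvae per group, Tukey post hoc test.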

[10] = Toxicity in Galleria mellonella assessed as effect on larval survival at 1 mg/kg administered as single dose measured every 24 hrs for 72 hrs; assay type: organism-based; details: in vivo
Procedure, shortened: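 Larvae held at 37 °C and given a single 1 mg/kg injection in PBS with 3% DMSO. Controls were untreated larvae and vehicle-injected larvae. Three replicates of four larvae per group. Survival checked at 24, 48 and 72 h after injection. Results given as mean with SD and compared by post hoc Tukey test (P < 0.05).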

[11] = tested on: Staphylococcus aureus; assay: Antibiofilm activity against Staphylococcus aureus ATCC 6538 after 24 hrs by safranin staining based assay; assay type: functional; details: ATCC 6538, 24 h
[12] = tested on: Staphylococcus aureus; assay: Antibiofilm activity against Staphylococcus aureus ATCC 29213 after 24 hrs by safranin staining based assay; assay type: functional; details: ATCC 29213, 24 h
[13] = tested on: Staphylococcus aureus; assay: Antibiofilm activity against Staphylococcus aureus ATCC 25923 after 24 hrs by safranin staining based assay; assay type: functional; details: ATCC 25923, 24 h

SMILES	IC50 [3] [µM]	IC50 [4] [µM]	IC50 [6] [µM]	IC50 [11] [µM]	IC50 [12] [µM]	IC50 [13] [µM]	growth inhibition (GI) [1]	growth inhibition (GI) [2]	growth inhibition (GI) [5]	Activity [7]	Activity [8]	fold change (FC) [9]	Activity [10]
Cc1c(C(=O)Nc2ccccc2)cnn1-c1ccccc1	77	309	112				Non-Toxic	Non-Toxic	Non-Toxic				
CC(=O)/C(=C\NNc1cc(Cl)ccc1Cl)C(=O)Nc1ccccc1	32	2.5	2.3				Non-Toxic	Non-Toxic	Non-Toxic	Non-Toxic	Non-Toxic	1.6	Non-Toxic
Cc1cc(C(=O)Nc2ccccc2)n(-c2ccccc2)n1	54	123	74				Non-Toxic	Non-Toxic	Non-Toxic				
CCOC(=O)c1c(C)n[nH]c1N	82	62	378				Non-Toxic	Non-Toxic	Non-Toxic				
Cc1c(C(=O)Nc2ccccc2)cnn1-c1cccc(Cl)c1	103	169	161				Non-Toxic	Non-Toxic	Non-Toxic				
CCOC(=O)/C(=N/Nc1cccc(C)c1)C(=O)c1cc(C)nn1CC				43	1.7	10							
Cc1c(C(=O)Nc2ccccc2)cnn1-c1cc(F)ccc1F	81	89	61				Non-Toxic	Non-Toxic	Non-Toxic				
CCn1nc(C)cc1C(=O)/C(=N\Nc1cccc(Cl)c1)C(=O)O				11	16	20							
Cc1c(C(=O)Nc2ccccc2)cnn1-c1ccc([N+](=O)[O-])cc1	55	127	434				Non-Toxic	Non-Toxic	Non-Toxic				
Cc1cc(C(=O)Nc2ccccc2)nn1-c1ccccc1	64	54	76				Non-Toxic	Non-Toxic	Non-Toxic				
CCOC(=O)/C(=N/Nc1ccccc1F)C(=O)c1cc(C)nn1CC				0.9	13	42							
CCOC(=O)c1cnn(C)c1N		152	159				Non-Toxic	Non-Toxic	Non-Toxic				
CCOC(=O)c1cn[nH]c1N	85	83	213				Non-Toxic	Non-Toxic	Non-Toxic				

Further compounds by falling IC50 [4], results first:

IC50 [3] [µM]	IC50 [4] [µM]	IC50 [6] [µM]	IC50 [11] [µM]	IC50 [12] [µM]	IC50 [13] [µM]	SMILES	growth inhibition (GI) [1]	growth inhibition (GI) [2]	growth inhibition (GI) [5]	Activity [7]	Activity [8]	fold change (FC) [9]	Activity [10]
	52	92				Cc1c(C(=O)Nc2ccccc2)cnn1-c1cc(Cl)ccc1Cl	Non-Toxic	Non-Toxic	Non-Toxic				
90	46	64				Cc1c(C(=O)Nc2ccccc2)cnn1-c1cccc([N+](=O)[O-])c1	Non-Toxic	Non-Toxic	Non-Toxic				
	46	64				Cc1c(C(=O)Nc2ccccc2)cnn1-c1ccc(C(F)(F)F)cc1	Non-Toxic	Non-Toxic	Non-Toxic				
30	38	552				Cc1c(C(=O)Nc2ccccc2)cnn1-c1ccc(Cl)cc1	Non-Toxic	Non-Toxic	Non-Toxic				
95	34	222				CCOC(=O)c1cnn(-c2ccccc2)c1N	Non-Toxic	Non-Toxic	Non-Toxic				
91	31	102				CCOC(=O)c1cnn(-c2ccccn2)c1N	Non-Toxic	Non-Toxic	Non-Toxic				
142	28	77				CCOC(=O)c1cnn(-c2ccc(S(N)(=O)=O)cc2)c1N	Non-Toxic	Non-Toxic	Non-Toxic				
